Data set [1] deals with Mammary carcinoma cell line. Description: Ratio of cytotoxicity in non-NTR-expressing EMT6 compared to that in NTR-expressing EMT6. The format is functional, Mus musculus. Put shortly: (§1)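 Parental and stably NTR-transfected partner lines (V79puro/V79-NTRpuro, EMT6/EMT6-NTRpuro, WiDr/WiDr-NTRneo, SKOV3/SKOV-NTRneo) tested in parallel. Aerobic sulforhodamine B growth inhibition after an 18 h exposure, read 4–5 days later. Ratio is the NTR-ve IC50 over the NTR+ve IC50, calculated within each experiment.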

Data set [2] has as its system V79. Description: Ratio of cytotoxicity activity in a non-NTR-expressing V79 compared to that in NTR-expressing V79. The format is functional. In a few lines:
as §1

Data set [3] deals with Ovarian cancer cell line. Description: Ratio of cytotoxicity in a non-NTR-expressing SKOV compared to that in NTR-expressing SKOV. The class given is functional, Homo sapiens. In a few lines:
as §1

Data set [4] deals with Ovarian cancer cell line. Description: Cytotoxicity in non-NTR-expressing human ovarian carcinoma cell line (SKOV). The class given is functional, cell-based.
The subject of data set [5] is WiDr. Description: Ratio of cytotoxicity in a non-NTR-expressing WiDr compared to that in NTR-expressing WiDr. The class given is functional, Homo sapiens. In a few lines:
as §1

The nature of data set [6]: Partition coefficient (logP). The note with it: octanol/water. The format is physicochemical. In a few lines: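 logP was calculated with prediction software, not measured.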
The subject of data set [7] is Mammary carcinoma cell line. Description: Cytotoxicity in non-NTR-expressing mouse mammary carcinoma cell line (EMT6). The class given is functional, cell-based.
Data set [8] concerns WiDr. Description: Cytotoxicity in non-NTR-expressing human colon carcinoma cell line (WiDr). The class given is functional, cell-based.
The subject of data set [9] is V79. Description: Cytotoxicity in non-NTR-expressing Chinese hamster fibroblast (V79). The class given is functional, cell-based. The note with it: Cricetulus griseus.
The nature of data set [10]: LogD value was determined. The class given is physicochemical. The note with it: octanol/water.

As to `NC(=O)c1cc(N(CCBr)CCBr)c([N+](=O)[O-])cc1[N+](=O)[O-]`, the Ratio is reported as 1380 in [1], 302 with V79 [2], 211 in the data set on Ovarian cancer cell line [3] and 174 in the data set on WiDr [5]. Also, the concentration for half-maximal inhibition (IC50) turned out to be 58000 nM in the data set with Ovarian cancer cell line [4] and 54000 nM in data set [7]. Moreover, the logP in data set [6] (read-out: logP) came to 2.68.
Take `CNc1cc2c(c3ccccc13)C(CCl)CN2C(=O)c1cc2cc(OC)c(OC)c(OC)c2[nH]1` (stereo not drawn): the Ratio in [1] was determined as 0.74; in the data set on V79 [2] it was 1.2; in the data set with Ovarian cancer cell line [3] it was 0.7; with WiDr [5] it was 1.1. Also, the IC50 in the data set on Ovarian cancer cell line [4] stood at 0.2 nM; in the data set on WiDr [8], 0.2 nM; in the data set on V79 [9] it was 0.08 nM; in [7] it was 0.11 nM. Besides, in data set [6] (read-out: logP), the logP amounted to 2.87.
Turning to `COc1cc2cc(C(=O)N3CC(CCl)c4c3cc(NC(=O)OCc3ccc([N+](=O)[O-])cc3OCCCO)c3ccccc43)[nH]c2c(OC)c1OC` (stereo not drawn), the Ratio in data set [1] is given as 91; with V79 [2] it was 11; with Ovarian cancer cell line [3], 58; in the data set on WiDr [5] it was 91. The IC50 with Ovarian cancer cell line [4] worked out at 145 nM; with WiDr [8], 191 nM; in the data set with V79 [9], 48 nM; in data set [7] it was 47 nM. The logP in data set [6] (read-out: logP) amounted to 4.57.
Take `COc1cc2cc(C(=O)N3CC(CCl)c4c3cc(NC(=O)OC(C)c3ccc([N+](=O)[O-])cc3)c3ccccc43)[nH]c2c(OC)c1OC` (stereo not drawn): the Ratio in [1] turned out to be 11; with V79 [2], 1.67; in the data set on Ovarian cancer cell line [3], 5.65; with WiDr [5], 6.6. For the same molecule, the IC50 is 158 nM with Ovarian cancer cell line [4], 154 nM in the data set with WiDr [8], 62 nM with V79 [9] and 79 nM in [7]. In addition, the logP in data set [6] (read-out: logP) was found to be 4.9.
On to `CN(C)CCOc1ccc2[nH]c(C(=O)N3CC(CCl)c4c3cc(NC(=O)OCc3ccc([N+](=O)[O-])cc3)c3ccccc43)cc2c1` (stereo not drawn), for which the Ratio in [1] is on record as 31; with V79 [2], 4.3; in the data set with Ovarian cancer cell line [3] it was 41; with WiDr [5] it was 20. Moreover, the IC50 in the data set with Ovarian cancer cell line [4] came out at 770 nM; with WiDr [8], 403 nM; in the data set on V79 [9] it was 157 nM; in data set [7] it was 208 nM. Besides, the lipophilicity (logP) in data set [6] (read-out: logP) worked out at 4.94. In [10], the logD is 3.24.
Take `COc1cc2cc(C(=O)N3CC(CCl)c4c3cc(N(C)C(=O)OCc3ccc([N+](=O)[O-])cc3)c3ccccc43)[nH]c2c(OC)c1OC` (stereo not drawn): the Ratio in data set [1] came to 27; in the data set with V79 [2], 8.4; in the data set on Ovarian cancer cell line [3], 10; with WiDr [5], 15. The IC50 in the data set on Ovarian cancer cell line [4] came to 152 nM; with WiDr [8], 101 nM; with V79 [9] it was 48 nM; in data set [7] it was 48 nM. Further, in data set [6] (read-out: logP), the logP is 3.98.
`COc1cc2cc(C(=O)N3CC(CCl)c4c3cc(NC(=O)OCc3ccc([N+](=O)[O-])cc3OCC(O)CO)c3ccccc43)[nH]c2c(OC)c1OC` (stereo not drawn): the Ratio in [1] was 13; in the data set with V79 [2], 1.75; in the data set on Ovarian cancer cell line [3] it was 40; with WiDr [5], 25. Further, the IC50 in the data set with Ovarian cancer cell line [4] was 114 nM; with WiDr [8], 129 nM; in the data set on V79 [9] it was 42 nM; in [7] it was 44 nM. Also, in [6] (read-out: logP), the logP stood at 3.38.
With `COCCOc1cc([N+](=O)[O-])ccc1COC(=O)Nc1cc2c(c3ccccc13)C(CCl)CN2C(=O)c1cc2cc(OC)c(OC)c(OC)c2[nH]1` (stereo not drawn), the Ratio in [1] was determined as 78; in the data set with V79 [2], 17; with Ovarian cancer cell line [3] it was 67; with WiDr [5], 45. The IC50 was 106 nM in the data set with Ovarian cancer cell line [4], 110 nM in the data set with WiDr [8], 31 nM with V79 [9] and 33 nM in data set [7]. The logP in [6] (read-out: logP) worked out at 4.47.
For the molecule `CN(C)CCOc1ccc2[nH]c(C(=O)N3CC(CCl)c4c3cc(N)c3ccccc43)cc2c1` (stereo not drawn), the Ratio was found to be 0.6 in data set [1], 1.2 in the data set on V79 [2], 1.6 in the data set with Ovarian cancer cell line [3] and 1.9 with WiDr [5]. Moreover, the IC50 is 13 nM with Ovarian cancer cell line [4], 6 nM in the data set on WiDr [8], 2.6 nM in the data set on V79 [9] and 1.9 nM in [7]. Besides, the logP in data set [6] (read-out: logP) worked out at 2.26. In [10], the logD was determined as 0.53.
Turning to `COc1cc([N+](=O)[O-])ccc1COC(=O)Nc1cc2c(c3ccccc13)C(CCl)CN2C(=O)c1cc2cc(OC)c(OC)c(OC)c2[nH]1` (stereo not drawn), the Ratio in data set [1] was determined as 108; in the data set on V79 [2], 6; in the data set with Ovarian cancer cell line [3], 17; with WiDr [5] it was 47. Further, the IC50 in the data set on Ovarian cancer cell line [4] stood at 59 nM; in the data set on WiDr [8], 141 nM; in the data set on V79 [9], 39 nM; in data set [7] it was 174 nM. The logP in data set [6] (read-out: logP) is 4.77.
`COc1cc2cc(C(=O)N3CC(CCl)c4c3cc(N)c3ccccc43)[nH]c2c(OC)c1OC` (stereo not drawn): the Ratio in data set [1] was 2; with V79 [2], 0.9; in the data set on Ovarian cancer cell line [3], 0.6; with WiDr [5], 0.9. The IC50 with Ovarian cancer cell line [4] amounted to 1.1 nM; in the data set with WiDr [8] it was 1.6 nM; in the data set with V79 [9], 0.33 nM; in [7], 0.37 nM. Moreover, the logP in data set [6] (read-out: logP) amounted to 1.87.
Take `COc1cc2cc(C(=O)N3CC(CCl)c4c3cc(NC(=O)OCc3ccc([N+](=O)[O-])cc3OCCO)c3ccccc43)[nH]c2c(OC)c1OC` (stereo not drawn): the Ratio in [1] is 104; with V79 [2], 11; in the data set on Ovarian cancer cell line [3] it was 84; in the data set on WiDr [5], 148. Moreover, the IC50 with Ovarian cancer cell line [4] was determined as 224 nM; with WiDr [8] it was 295 nM; with V79 [9] it was 63 nM; in [7], 107 nM. Further, the log partition coefficient (logP) in [6] (read-out: logP) is 3.79.
For `COc1cc2cc(C(=O)N3CC(CCl)c4c3cc(NC(=O)OCc3ccc([N+](=O)[O-])cc3OCCCN(C)C)c3ccccc43)[nH]c2c(OC)c1OC` (stereo not drawn), the Ratio came out at 3.4 in data set [1], 1.45 with V79 [2], 3.6 in the data set with Ovarian cancer cell line [3] and 3.8 in the data set with WiDr [5]. The IC50 with Ovarian cancer cell line [4] is 189 nM; in the data set on WiDr [8] it was 269 nM; in the data set with V79 [9], 45 nM; in data set [7] it was 74 nM. Also, the logP in data set [6] (read-out: logP) was 4.95. Moreover, the log distribution coefficient (logD) in data set [10] was found to be 2.74.
Turning to `COc1cc([N+](=O)[O-])ccc1COC(=O)Nc1ccc(COC(=O)Nc2cc3c(c4ccccc24)C(CCl)CN3C(=O)c2cc3cc(OC)c(OC)c(OC)c3[nH]2)cc1` (stereo not drawn), the Ratio was determined as 1.8 in [1], 1.03 with V79 [2], 0.7 in the data set on Ovarian cancer cell line [3] and 1.8 in the data set with WiDr [5]. The IC50 in the data set with Ovarian cancer cell line [4] came out at 223 nM; in the data set on WiDr [8], 295 nM; with V79 [9], 54 nM; in data set [7] it was 63 nM. The log partition coefficient (logP) in data set [6] (read-out: logP) was 6.09.
On to `COc1cc2cc(C(=O)N3CC(CCl)c4c3cc(NC(=O)OCc3ccc([N+](=O)[O-])cc3OCCCN3CCOCC3)c3ccccc43)[nH]c2c(OC)c1OC` (stereo not drawn), for which the Ratio in data set [1] is given as 6; in the data set on V79 [2], 2.6; in the data set on Ovarian cancer cell line [3], 6.5; in the data set with WiDr [5], 9. In addition, the IC50 came to 88 nM with Ovarian cancer cell line [4], 98 nM in the data set on WiDr [8], 20 nM in the data set with V79 [9] and 24 nM in data set [7]. The logP in [6] (read-out: logP) was determined as 4.55. In data set [10], this molecule showed a logD of 4.06.
On to `COc1cc2cc(C(=O)N3CC(CCl)c4c3cc(NC(=O)OCc3ccc([N+](=O)[O-])cc3)c3ccccc43)[nH]c2c(OC)c1OC` (stereo not drawn), for which the Ratio in [1] came out at 112; in the data set with V79 [2], 10; in the data set with Ovarian cancer cell line [3] it was 12; with WiDr [5], 33. In addition, the half-maximal inhibitory concentration (IC50) in the data set with Ovarian cancer cell line [4] amounted to 62 nM; with WiDr [8], 391 nM; in the data set on V79 [9], 89 nM; in data set [7] it was 193 nM. The logP in data set [6] (read-out: logP) worked out at 4.55.
Regarding `NC(=O)c1cc(N2CC2)c([N+](=O)[O-])cc1[N+](=O)[O-]` [TRETAZICAR], the Ratio in data set [1] came to 930; with V79 [2] it was 2090; in the data set with Ovarian cancer cell line [3], 317; in the data set on WiDr [5], 51.2. Further, the IC50 was determined as 174000 nM in the data set on Ovarian cancer cell line [4] and 710000 nM in data set [7]. The molecule also came in with a logP in data set [6] of 1.28.

The values above are taken from ChEMBL document CHEMBL1145792, “Structure-activity relationships for 4-nitrobenzyl carbamates of 5-aminobenz[e]indoline minor groove alkylating agents as prodrugs for GDEPT in conjunction with E. coli nitroreductase” (J Med Chem, 2003).
